For experiment [1], the system named is Enterococcus faecium. Put plainly: Antimicrobial activity against Enterococcus faecium D344R at 160 ug after 18 hrs by disk diffusion method. (In general: Agar diffusion results depend on both activity and mobility in agar.)
For experiment [2], the system named is Enterococcus faecium. Put plainly: Inhibition of purified Enterococcus faecium D359 His-tagged Aslfm assessed as residual activity preincubated at 100 uM for 2 mins prior to reaction initiation measured after 10 mins by UV/VIS spectrophotometry. In a few lines:
(§1)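 His-tagged Aslfm in 100 mM Tris-HCl pH 8.0, 50 mM MgCl2, 2 mM phosphoenolpyruvate, 0.16 mM NADH, 1 mM ATP, 1 mM D-Asp, 0.005% Triton X-114, with pyruvate kinase and lactate dehydrogenase. Compound in DMSO was preincubated 2 min at 37 °C, and the reaction was started with 0.3 mM UM5K. A340 was followed for 10 min. Duplicates; residual activity is relative to DMSO controls.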

Experiment [3] concerns Enterococcus faecium. The experiment in a line: Binding affinity to purified Enterococcus faecium D359 His-tagged Aslfm by isothermal titration calorimetry method. The gist of the method:
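The ligand (50 µM in buffer with 5% DMSO) was titrated into ~1 µM enzyme (5% DMSO) at 37 °C, 300 rpm, with 5–8 min intervals, to a final ratio of ~12:1. Data were corrected for ligand-into-buffer heats and fitted to a single-binding-site model.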

For experiment [4], the system named is Enterococcus faecium. Put plainly: Antimicrobial activity against Enterococcus faecium E1679 after 18 hrs by broth microdilution method. The experiment is classed as functional. To be noted: E1679, 18 h.
Experiment [5] concerns Enterococcus faecium. Put plainly: Competitive inhibition of purified Enterococcus faecium D359 His-tagged Aslfm preincubated at 1 uM for 2 mins prior to reaction initiation measured after 10 mins by time course assay. In a few lines:
(§2)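 Coupled pyruvate kinase–lactate dehydrogenase assay at 37 °C monitored at 340 nm. Starting conditions: 100 µM ATP, 1 mM D-Asp, 300 µM UDP-MurNAc-pentapeptide, 2 mM phosphoenolpyruvate, 105 µM NADH, enzyme 0.75 or 1 µM, up to six inhibitor concentrations. Progress curves over 10–15 min were fitted to a […] mechanism, with enzyme constants fixed and inhibitor constants fitted. Ki was also measured at ATP 50 and 100 µM.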

The test system of experiment [6] is Enterococcus faecium. The experiment in a line: Antimicrobial activity against Enterococcus faecium E1636 after 18 hrs by broth microdilution method. The format is functional. To be noted: E1636, 18 h. (In broth dilution the organism is exposed to a series of concentrations in liquid medium.)
In experiment [7] the test system is Enterococcus faecalis. The experiment in a line: Antimicrobial activity against Enterococcus faecalis ATCC 29212 after 18 hrs by broth microdilution method. The experiment is classed as functional. The settings on record: ATCC 29212, 18 h.
A short description of experiment [8]: Inhibition of purified Enterococcus faecium D359 His-tagged Aslfm preincubated for 2 mins prior to reaction initiation measured after 10 mins by UV/VIS spectrophotometry. In a few lines:
as §1

Experiment [9] is described as follows: Binding affinity to purified Enterococcus faecium D359 His-tagged Aslfm by kinetic study. The settings on record: in the assay text read “isothermal titration calorimetry” for “kinetic study”. (In general: Isothermal titration calorimetry measures the heat released or taken up as one component is titrated into another.)
Experiment [10] has as its system Enterococcus faecium. The experiment in a line: Inhibition of purified Enterococcus faecium D359 His-tagged Aslfm assessed as residual activity preincubated at 250 uM for 2 mins prior to reaction initiation measured after 10 mins by UV/VIS spectrophotometry. In a few lines:
as §1

Experiment [11] has as its system Enterococcus faecium. Put plainly: Antimicrobial activity against Enterococcus faecium D344R after 18 hrs by macrodilution method.
For experiment [12], the system named is Enterococcus faecium. The experiment in a line: Competitive inhibition of purified Enterococcus faecium D359 His-tagged Aslfm preincubated for 2 mins prior to reaction initiation measured after 10 mins by time course assay. In a few lines: as §2
Experiment [13] has as its system Enterococcus faecium. Put plainly: Inhibition of purified Enterococcus faecium D359 His-tagged Aslfm assessed as residual activity preincubated at 50 uM for 2 mins prior to reaction initiation measured after 10 mins by UV/VIS spectrophotometry. In a few lines:
as §1

Experiment [14] relates to Enterococcus faecium. The experiment in a line: Competitive inhibition of purified Enterococcus faecium D359 His-tagged Aslfm preincubated at 0.75 uM for 2 mins prior to reaction initiation measured after 10 mins by time course assay. The gist of the method: as §2

Calls of active or inactive are those of the source. No cut-off for these calls is given here.

The MIC is the least concentration at which growth counts as inhibited. A lower MIC goes with inhibition by little substance. Broadly, the Ki is the dissociation constant of the complex between target and ligand, obtained from inhibition or displacement. A high value points to a looser hold on the target.

Regarding `CC1(C)S[C@@H]2[C@H](NC(=O)[C@H](N)c3ccccc3)C(=O)N2[C@H]1C(=O)O`, the “growth inhibition (GI)” value in experiment [1] is “inactive”.
As to `Nc1nc(NCc2ccc3c(c2)OCO3)c2nc[nH]c2n1`, in experiment [2], the Activity came to 84%.
In the case of `Nc1nc(SCc2c(Cl)cccc2Cl)c2nc[nH]c2n1`, the Kb in experiment [3] is 2 ×10⁵ /M. For the same compound, the MIC in experiment [4], in [6] and in experiment [7] was over 64 µg/mL in each case. Besides, the inhibition result in experiment [5] is “Active”. Besides, the Activity in [2] came out at 47%. Moreover, the results for the Ki in experiment [8] and in experiment [9] were 3.2 µM and 5 µM, respectively.
Regarding `c1ccc(CN(Cc2ccccc2)c2ncnc3[nH]cnc23)cc1`, in experiment [2], the Activity stood at 83%.
For `CN(C(=O)Cn1c(-c2nonc2N)nc2ccccc21)c1ccccc1`, the Activity in experiment [2] came out at 116%.
For the compound `Nc1nnc(P(=O)(c2ccccc2)c2ccccc2)s1`, the Activity in experiment [2] was found to be 95%.
Regarding `Cc1nc(N)sc1C(=O)N(Cc1ccccc1)Cc1ccccc1`, the Activity in experiment [10] was 82%. Further, the MIC in experiment [11] is over 200 µg/mL.
Regarding `Nc1nc(SCc2ccc(Cl)cc2Cl)c2nc[nH]c2n1`, the MIC in experiment [4], in [6] and in [7] was over 64 µg/mL in each case. Besides, the Activity in experiment [2] stood at 71%. In addition, in [12], the inhibition entry was “Active”. Besides, the inhibition constant (Ki) in [8] was 35 µM.
Consider `Clc1cccc(Cl)c1CN(Cc1ccccc1)c1ncnc2[nH]cnc12`, for which, in [13], the Activity worked out at 94%.
In the case of `CS(=O)(=O)Nc1nc(CC(=O)N(Cc2cccs2)Cc2cccs2)cs1`, in experiment [2], the Activity was 91%.
For the compound `Nc1nc(NCc2cccnc2Cl)c2cn[nH]c2n1`, the Activity in experiment [2] worked out at 87%.
For `COc1ccc(CNc2nc(N)nc3[nH]cnc23)c(OC)c1`, in [2], the Activity stood at 89%.
For the compound `Nc1nc(NCc2ccc(F)cc2F)c2cn[nH]c2n1`, the Activity in experiment [2] is 93%.
Take `Nc1nc(NCc2ccc(Cl)cc2Cl)c2nc[nH]c2n1`: the Activity in experiment [2] was found to be 85%.
For `Nc1ncc(-c2nnnn2-c2ccccc2)c(-c2ccccc2)n1`, the Activity in [2] is 92%.
Consider `Nc1ncc(C(=O)N(Cc2cc(Br)cc(Br)c2)Cc2ccc3[nH]ccc3c2)o1`, for which the MIC in experiment [4] was over 64 µg/mL; in [11], over 200 µg/mL; in experiment [6], over 64 µg/mL; in experiment [7], over 64 µg/mL. Also, the Activity in [2] was found to be 44%. For the same compound, the inhibition result in experiment [12] is “Active”. Besides, in experiment [8], the inhibition constant (Ki) is 2.9 µM.
Regarding `Nc1ncc(C(=O)Nc2nc3ccccc3[nH]2)o1`, the Activity in experiment [10] worked out at 90%. The MIC in experiment [11] is over 200 µg/mL.
Regarding `Nc1nc(NCc2cccc(Cl)c2Cl)c2cn[nH]c2n1`, in [2], the Activity worked out at 86%.
For the compound `Nc1nonc1-c1nc2ccccc2n1CC(=O)Nc1ccccc1`, in experiment [2], the Activity was 89%.
As to `Nc1ncc(C(=O)N(Cc2ccccc2)Cc2ccccc2)s1`, the Activity in experiment [10] is 80%. This compound also returned an MIC in experiment [11] of over 200 µg/mL.
Regarding `O=C(c1cnc(O)cn1)N(Cc1cccs1)CC1CCCO1` (stereo unspecified), in [2], the Activity was 93%.
On to `Nc1nc(NCc2c(F)cccc2F)c2cn[nH]c2n1`, for which, in [2], the Activity was 88%.
Regarding `Cc1ccc(-n2nnnc2-c2cn[nH]c2-c2cccc(C)c2)cc1`, in [2], the Activity was determined as 92%.
With `Nc1nc(NCc2ccc(Cl)cc2Cl)c2cn[nH]c2n1`, the minimum inhibitory concentration (MIC) in experiment [4], in experiment [6] and in experiment [7] was over 64 µg/mL throughout. Also, the Activity in experiment [2] was determined as 69%. Besides, in [12], the inhibition entry is “Active”. This compound also gave an inhibition constant (Ki) in experiment [8] of 22 µM.
With `Nc1ncc(C(=O)N(Cc2ccccn2)Cc2ccccn2)o1`, in [10], the Activity was determined as 74%. This compound had a minimum inhibitory concentration (MIC) in experiment [11] of over 200 µg/mL.
In the case of `CCN(Cc1ccncc1)C(=O)c1cnc(N)o1`, the Activity in [10] was determined as 98%. Besides, in experiment [11], the MIC is over 200 µg/mL.
Turning to `CCCCN(CCCC)C(=O)c1cnc(N)o1`, in [10], the Activity came to 94%. The MIC in [11] is over 200 µg/mL.
Regarding `O=C(c1ccc(O)nc1)N(Cc1ccco1)Cc1cccs1`, the Activity in [2] stood at 93%.
As to `Nc1nc(NCc2c(F)cccc2Cl)c2cn[nH]c2n1`, in experiment [2], the Activity came out at 84%.
Consider `OC(c1ccccc1)(c1ccccc1)c1c[nH]cn1`, for which, in experiment [2], the Activity is 100%.
For the compound `Cc1ccc(F)c(CNc2nc(N)nc3[nH]ncc23)c1F`, the Activity in experiment [2] is 79%.
As to `Nc1ncc(C(=O)NCc2ccc3[nH]ccc3c2)o1`, the Activity in experiment [10] was determined as 79%. Besides, in experiment [11], the minimum inhibitory concentration (MIC) was over 200 µg/mL.
As for `Nc1nc(NCc2ccc(Cl)c(Cl)c2)c2nc[nH]c2n1`, the Activity in [2] came out at 83%.
Still for that read-out and setting: in the case of `Nc1nc(NCc2ccc(Cl)s2)c2cn[nH]c2n1` it was 74%.
As for `Nc1ncc(C(=O)N(Cc2ccccc2)Cc2ccccc2)o1`, the Activity in [10] worked out at 43%. Besides, the Kb in [3] was determined as 2 ×10⁵ /M. Moreover, the minimum inhibitory concentration (MIC) in experiment [4] was over 64 µg/mL; in experiment [11], over 200 µg/mL; in experiment [6], over 64 µg/mL; in [7] it was over 64 µg/mL. In addition, in experiment [14], the inhibition result is “Active”. Moreover, the figures for the Ki in experiment [8] and in experiment [9] were 44 µM and 5 µM, respectively.
Turning to `Clc1ccc(CN(Cc2ccccc2)c2ncnc3[nH]cnc23)cc1`, the Activity in experiment [13] amounted to 110%.
For `CCCCN(Cc1ccccc1)C(=O)c1cnc(N)o1`, in experiment [10], the Activity was 75%. The MIC in experiment [11] was over 200 µg/mL.
